Screens: PubChem, several laboratories
Rad51 HR inh = Rad51 (human) homologous recombination inhibition. Q06609. hRad51 DNA strand exchange, fluorescence dequenching. inhibition, % at 10 µM. 0.085% of 200,000 active;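 active = inhibition above 40% at the single screening dose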
Target sequence (Q06609 whole entry, looked up): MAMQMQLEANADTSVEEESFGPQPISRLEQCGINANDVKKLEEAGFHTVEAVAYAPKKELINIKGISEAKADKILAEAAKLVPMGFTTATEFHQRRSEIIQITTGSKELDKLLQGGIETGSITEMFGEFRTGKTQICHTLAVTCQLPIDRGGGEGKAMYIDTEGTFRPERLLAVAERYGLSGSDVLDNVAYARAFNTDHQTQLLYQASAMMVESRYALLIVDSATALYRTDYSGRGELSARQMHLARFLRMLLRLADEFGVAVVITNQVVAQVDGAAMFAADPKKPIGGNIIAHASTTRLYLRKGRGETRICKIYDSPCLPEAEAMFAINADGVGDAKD
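Material: Human Rad51 nucleoprotein filaments preassembled on unlabelled ssDNA | Also added: Labelled 47-mer dsDNA for strand exchange | Dosing: Single dose, 10 µM final compound | Schedule: 30-min compound preincubation and 15-min exchange, both room temperature | Technique: Fluorescence dequenching at 485/520 nm | Measure: Percent inhibition relative to plate controls and blanks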
Wee1 stabilizer = inhibitors of human Wee1 degradation | 1.2% of 220,000 active | AID 1321 | reporter increase, % at 5 µM | HeLa Luc-Wee1K328M stability, luciferase luminescence; 100% = proteasome inhibitor MG132 effect | P30291;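 active = activation above the mean of all tested compounds plus 3 SD, set per screening run, cut at about 8.8% in these data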;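 note: cells exposed to compound for 20 h before luminescence read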
RBBP9 inh = inhibitors of human serine hydrolase RBBP9; O75884; recombinant RBBP9, FP-Rh probe fluorescence polarization; inhibition, % at 7.94 µM; 0.2% of 220,000 active;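 active = inhibition above the campaign mean of all tested compounds plus 3 SD, cut at about 14% in these data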
Target sequence (O75884 whole entry, looked up): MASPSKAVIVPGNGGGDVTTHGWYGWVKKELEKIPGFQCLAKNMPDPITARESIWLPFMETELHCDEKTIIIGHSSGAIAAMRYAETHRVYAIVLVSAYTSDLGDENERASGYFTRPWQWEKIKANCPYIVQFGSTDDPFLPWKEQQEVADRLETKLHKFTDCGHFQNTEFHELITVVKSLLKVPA
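System: RBBP9 protein / Quantity: 2.5 µM RBBP9 dispensing solution, before mixing / Also added: Serine-hydrolase probe FP-Rh, 375 nM pre-mixing / Dosing: 7.94 µM single dose, 0.794% DMSO / Timing: enzyme-compound preincubation 30 min, then probe labeling 45 min, 25 °C / Signal: FP readout at 525/598 nm / Controls: DMSO-treated enzyme wells and wells lacking RBBP9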
FID counter = fluorescent intercalator displacement, NS3 helicase counter-screen | AID 1845 | 0.17% of 290,000 active | DNA fluorescent intercalator displacement, fluorescence | inhibition, % at 7.9 µM; in the data active = inhibition above about 37%;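 note: higher means more ethidium bromide displaced from hairpin DNA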
Each line names hits and unclear results; the compound was inactive in the other large screens. The list is not random: actives were taken first. Their share in the collection is about 1.2%.

Fc1ccc(N/N=C/C=C/c2ccccc2)c(F)c1	Wee1 stabilizer 10
O=C(NCc1ccc(Cl)cc1)C(=O)Nc1nccs1	none
COc1ccc(O)c(/C=N/n2c(-c3ccco3)csc2=Nc2cccnc2)c1	none (no result: Rad51 HR inh)
CCn1cc(C(=O)NCCCN(C)C)c(=O)c2cc(F)c(N3CCN(C)CC3)cc21	FID counter 68
O=C(Nc1ccccc1)c1cc2ccccc2o1	none
COc1ccc(C2(C(=O)Nc3ccc(C(=O)N4CCOCC4)cc3)CCOCC2)cc1	none
COCCNC(=O)C(=O)NNS(=O)(=O)c1ccc2ccccc2c1	none
O=C(Cn1nnc2ccccc2c1=O)N1CCOCC1	none
COc1ccccc1/C=C1\SC(=S)N(CCC(=O)Nc2ccc(C(=O)O)c(O)c2)C1=O	FID counter 38 (no result: Rad51 HR inh, Wee1 stabilizer, RBBP9 inh)
Cc1ccccc1-c1noc(-c2ccc(Cl)cc2)n1	none
CC(=O)Nc1ccc(NC(=O)Cn2c(=O)n(-c3ccccc3)c(=O)c3oc4ccccc4c32)cc1	none
O=C(NCCNc1ccc([N+](=O)[O-])cc1)c1cccc(Br)c1	Wee1 stabilizer 9.4
CCCOc1ccc(N2C(=O)CC(NCCc3ccc(S(N)(=O)=O)cc3)C2=O)cc1 (configuration not stated)	Wee1 stabilizer 9.7
Cn1c(=O)c2c(nc(OCc3ccc4c(c3)OCO4)n2Cc2ccccc2Cl)n(C)c1=O	Wee1 stabilizer 9.2 (no result: Rad51 HR inh)
COc1cccc(C2CC(c3ccc(Br)cc3)=NN2C(=O)c2ccncc2)c1OC (configuration not stated)	Wee1 stabilizer 9.0
CCn1cc(C2=NC(c3ccccc3)CO2)c2ccccc21 (configuration not stated)	Wee1 stabilizer 38.5
CC12COC3(C(=O)Nc4ccc5ccccc5c4)CC1CCC32C (configuration not stated)	Wee1 stabilizer 9.3
O=C(O)C1C2C=CC(O2)C1C(=O)NCc1ccccc1Br (configuration not stated)	none
COc1cc(/C=C2\SC(N)=NC2=O)ccc1OCC(=O)Nc1ccc(C)cc1	Wee1 stabilizer 8.9
O=C(CSCc1c(F)cccc1Cl)NCc1cccnc1	none (no result: Rad51 HR inh)
O=C(O)Cn1c(=O)c(F)cn(C2CCCO2)c1=O (configuration not stated)	none (no result: Rad51 HR inh, Wee1 stabilizer, RBBP9 inh)
Cn1cc(Cl)c(C(=O)OCC(=O)c2ccccc2)n1	none (no result: Rad51 HR inh, Wee1 stabilizer, RBBP9 inh)
Cc1ccc(SCc2cn3ccccc3n2)cc1	Wee1 stabilizer 9.3
Cc1noc(C)c1CSCC(=O)Nc1cc(Cl)ccc1N1CCOCC1	none (no result: Rad51 HR inh, Wee1 stabilizer, RBBP9 inh)
CC(C)c1ccc(NC(=O)Cn2cccc2C2=NC(c3ccccc3)CO2)cc1 (configuration not stated)	none
CCN(CC(=O)Nc1c(F)cccc1F)C(=O)CNC(=O)c1cccc(C)c1	none (no result: Rad51 HR inh, Wee1 stabilizer, RBBP9 inh)
O=[N+]([O-])c1ccc(/C=N/N2CCN(Cc3ccccc3)CC2)cc1	none (no result: Rad51 HR inh, Wee1 stabilizer, RBBP9 inh)
O=C1CSC(c2ccccn2)N1c1ccc(F)cc1F (configuration not stated)	Wee1 stabilizer 9.9
COc1ccc(CCNC(=O)c2cccnc2SC)cc1	none
O=C(NCCCN1CCOCC1)c1cc(-c2ccc3c(c2)OCO3)nc2ccccc12	Wee1 stabilizer 10.7
CC(=O)Nc1ccc2ccccc2c1	none
O=C1CSC(c2ccccn2)N1c1ccccc1F (configuration not stated)	none
CCOc1ccc(OCC)c(NC(=O)C2CCN(c3ncccn3)CC2)c1	Rad51 HR inh 42
Cc1nnc(NC(=O)CCSc2ccc(Cl)cc2)s1	none
CCOC(=O)N1CCN(C(=O)c2cccn3c(=O)c4sccc4nc23)CC1	Wee1 stabilizer 10
Cn1c(=O)n(C)c2cc(S(=O)(=O)O)ccc21	Wee1 stabilizer 9.0
Cc1cc(Br)ccc1NC(=O)CN1C(=S)NC(C)(C)CC1C (configuration not stated)	none
CC(C)OC(=O)CCCCCN1C(=O)CSC1=S	Wee1 stabilizer 9.0
Cc1csc(CNC(=O)C2CCC(=O)N(CCCc3ccccc3)C2)n1 (configuration not stated)	none (no result: Rad51 HR inh, Wee1 stabilizer, RBBP9 inh)
C/C=C\C(=O)Nc1cccc(C2=NOC3(C2)C[C@H](C(N)=O)N(C(=O)[C@H]2CCC(=O)N2)C3)c1 (some centres not stated)	none (no result: Wee1 stabilizer, RBBP9 inh, FID counter)
O=C(NCCN1CCOCC1)c1cc(-c2ccccc2Cl)nc2ccccc12	none (no result: Rad51 HR inh, Wee1 stabilizer, RBBP9 inh)
Cc1ccc(NC(=S)NCc2ccc(S(N)(=O)=O)cc2)cc1Cl	none
CCNC(=O)C1CCCN1C(=O)C(CCCN=C(N)N)NC(=O)C(CC(C)C)NC(=O)C(Cc1cn(Cc2ccccc2)cn1)NC(=O)C(Cc1ccc(O)cc1)NC(=O)C(CO)NC(=O)C(Cc1c[nH]c2ccccc12)NC(=O)C(Cc1cnc[nH]1)NC(=O)C1CCC(=O)N1 (configuration not stated)	FID counter 44 (no result: Rad51 HR inh, Wee1 stabilizer, RBBP9 inh)
CC(Oc1ccccc1)C(=O)N1CCCc2ccccc21 (configuration not stated)	none
CCC(C(=O)NC1CCCC1)N(C(=O)Cn1nnc(-c2ccc(C)o2)n1)c1cnc2ccccc2c1 (configuration not stated)	Wee1 stabilizer 9.8
O=C(NCC(O)c1ccccc1)c1ccc(Cl)c(S(=O)(=O)N2CCCCC2)c1 (configuration not stated)	none (no result: Rad51 HR inh, Wee1 stabilizer, RBBP9 inh)
Cc1nc2cc(NC(=O)Nc3ccc(N4CCOCC4)cc3)ccc2n1C	Wee1 stabilizer 10.3
COc1ccc(C(=O)NCCNc2ccc([N+](=O)[O-])cc2)cc1OC	none (no result: Rad51 HR inh, Wee1 stabilizer, RBBP9 inh)
COc1cccc(/C=N/Nc2ccc(C(=O)O)cc2)c1O	none (no result: Rad51 HR inh)
COc1cccc(OCc2nc3ccccc3[nH]2)c1	Wee1 stabilizer 11
COc1ccc(/C=C2/SC(=O)N(CCC(=O)Nc3ccc(C)cc3)C2=O)cc1OC	none
CN1CCN(CCNC(=O)c2ccc3nc(-c4ccc(F)cc4)c(-c4ccc(F)cc4)nc3c2)CC1	FID counter 47.5 (no result: Rad51 HR inh, Wee1 stabilizer, RBBP9 inh)
CN(C)S(=O)(=O)N(CC(=O)N1CCOCC1)c1ccccc1	none
Brc1ccc(-c2cn3ccccc3n2)cc1	Wee1 stabilizer 9.1
COc1cc(-c2nc(C)c(C(C)=O)n2O)ccc1OCC(=O)Nc1ccc(Cl)cc1	none
CN(C)/C=C/C(=O)c1ccc(Cl)cc1	Wee1 stabilizer 11
O=C(CCC(=O)N1CCN(S(=O)(=O)c2ccc(Cl)cc2)CC1)Nc1ccc2ccccc2c1	Wee1 stabilizer 10
Cc1ccc(/C(C#N)=C\c2cn(C)c3ccccc23)cc1	Rad51 HR inh 61.9
CC(C)c1nc(SCC(=O)Nc2cccc(S(N)(=O)=O)c2)n[nH]1	Wee1 stabilizer 10.4
CC[N+](CC)(CC)CCCCOc1ccc2c(c1)C(=O)c1cc(OCCCC[N+](CC)(CC)CC)ccc1-2	FID counter 90.0 (no result: Rad51 HR inh)
O=C(Cc1ccc([N+](=O)[O-])cc1)Nc1ccc(O)cc1C(=O)O	none
CC(=O)Nc1c(O)c2ccccc2[nH]c1=O	none
O=C(CCCC1=NS(=O)(=O)c2ccccc2N1)OCc1ccc(Cl)cc1	none (no result: Rad51 HR inh, Wee1 stabilizer, RBBP9 inh)
N#Cc1ccc(C(=O)Nc2nnc(-c3ccccn3)o2)cc1	Wee1 stabilizer 9.4
O=C(c1ccc2ccccc2n1)N1CCN(c2ccccc2O)CC1	Rad51 HR inh 87.0
Cc1nc2ccccc2nc1OCc1ccc([N+](=O)[O-])cc1	Wee1 stabilizer 10
CCOC(=O)C1CCN(CC(=O)Nc2c(C(=O)OC)n(C)c3cccc(C)c23)CC1	Rad51 HR inh 69
COc1cc(C(CCN2CCCCC2)c2c(OC)cc(OC)c3c(C)cc(=O)oc23)cc(OC)c1OC (configuration not stated)	none (no result: Wee1 stabilizer, RBBP9 inh, FID counter)
CN(C)/N=C/C=C1\CCC/C(=C\c2ccc(F)c(F)c2)C1=O	Wee1 stabilizer 10 (no result: Rad51 HR inh)
